From ChEMBL document CHEMBL1127620, “Synthesis and antibacterial activity of thiazolopyrazine-incorporated tetracyclic quinolone antibacterials” (1994)
Converted amounts (≈) assume the structure as drawn.

Tests used:
Assay type in all cases: functional
Escherichia coli [1] = experiment: Compound was tested for in vitro antibacterial activity (minimum inhibition concentration) against gram-negative Ec(K), Escherichia coli KC-14
Procedure, shortened: (§1)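 Two-fold agar dilution on Sensitivity Disk Agar-N (Japan Society of Chemotherapy method). Overnight broth cultures diluted in buffered saline with 0.01% gelatin to about 10⁶ CFU/mL. One loopful (5 μL/spot) inoculated onto plates containing graded agent concentrations. Incubation 37 °C, 18 h. MIC = lowest concentration inhibiting visible growth.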

Mus musculus [2] = organism: Mus musculus; experiment: Compound was tested for oral efficacy on systemic infections caused by Staphylococcus aureus IID803 in mice
Procedure, shortened: (§2)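 Male ddY mice (25 g) infected intraperitoneally with 0.5 mL overnight brain heart infusion culture diluted in 5% gastric mucin, about 35 to 500 times the LD50. Compound given orally 1 h post-infection, as 1% aqueous gum arabic suspension or distilled water solution. Four dose groups of five mice. Survival followed daily for 7 days; ED50 by Weil method.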

Mus musculus [3] = organism: Mus musculus; experiment: Compound was tested for oral efficacy on systemic infections caused by Escherichia coli KC-14 in mice.; procedure, shortened: as §2
Staphylococcus aureus [4] = experiment: In vitro minimum inhibitory concentration against gram-positive Sa (I), Staphylococcus aureus IID803.; procedure, shortened: as §1
Klebsiella pneumoniae = experiment: In vitro minimum inhibitory concentration against gram-negative Kp, Klebsiella pneumoniae B54.; procedure, shortened: as §1
Staphylococcus aureus [5] = experiment: In vitro minimum inhibitory concentration against gram-positive Sa (F), Staphylococcus aureus FDA 209P JC-1.; procedure, shortened: as §1
[6] = tested on: Staphylococcus epidermidis; experiment: In vitro minimum inhibitory concentration against gram-positive Se, Staphylococcus epidermidis IAM 1296.; procedure, shortened: as §1
Escherichia coli [7] = experiment: Compound was tested for in vitro antibacterial activity (minimum inhibition concentration) against gram-negative Ec(K), Escherichia coli KC-14.
Procedure, shortened: as §1, with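 “10⁶ CFU/mL; one” for “10⁶ CFU/mL. One”, “plates with” for “plates containing”, “18 h;” for “18 h.”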

Mus musculus [8] = organism: Mus musculus; experiment: Compound was tested for oral efficacy on systemic infections caused by Escherichia coli KC-14 in mice; procedure, shortened: as §2
Mus musculus [9] = organism: Mus musculus; experiment: Compound was tested for oral efficacy on systemic infections caused by Staphylococcus aureus IID803 in mice.; procedure, shortened: as §2

| Compound | ED50 (Mus musculus [2]) [mg/kg] | MIC (Staphylococcus aureus [4]) [µg/mL] | MIC (Klebsiella pneumoniae) [µg/mL] | MIC (Staphylococcus aureus [5]) [µg/mL] | ED50 (Mus musculus [8]) [mg/kg] | also measured |
| --- | --- | --- | --- | --- | --- | --- |
| CN1CCN(c2c(F)cc3c(=O)c(C(=O)O)c4scc5n4c3c2N(C)C5)CC1 | 3 | 0.05 (≈ 0.124 µM) | 0.05 (≈ 0.124 µM) | – | – | MIC (Escherichia coli [1]): 0.05 µg/mL (≈ 0.124 µM); ED50 (Mus musculus [3]): 1 mg/kg |
| CN1Cc2csc3c(C(=O)O)c(=O)c4cc(F)c(N5CCCC5)c1c4n23 | – | – | – | – | – | ED50 (Mus musculus [3]): > 2 mg/kg |
| CN1Cc2csc3c(C(=O)O)c(=O)c4cc(F)c(N5CCOCC5)c1c4n23 | > 12 | – | 0.05 (≈ 0.128 µM) | – | – | – |
| CN1Cc2csc3c(C(=O)O)c(=O)c4cc(F)c(N5CCSCC5)c1c4n23 | > 12 | 0.0125 (≈ 0.0308 µM) | – | 0.025 (≈ 0.0617 µM) | – | MIC [6]: 0.025 µg/mL (≈ 0.0617 µM) |
| CCN1[C@H](C)CN(c2c(F)cc3c(=O)c(C(=O)O)c4scc5n4c3c2N(C)C5)C[C@@H]1C.Cl | – | 0.05 | – | 0.05 | – | – |
| CCNCC1CCN(c2c(F)cc3c(=O)c(C(=O)O)c4scc5n4c3c2N(C)C5)C1.Cl (centres undefined) | > 12 | – | 0.05 | – | – | – |
| CN1Cc2csc3c(C(=O)O)c(=O)c4cc(F)c(N5CCC(O)C5)c1c4n23 (centres undefined) | > 12 | – | – | – | – | – |
| CCN1CCN(c2c(F)cc3c(=O)c(C(=O)O)c4scc5n4c3c2N(C)C5)CC1 | 3 | 0.05 (≈ 0.12 µM) | 0.05 (≈ 0.12 µM) | – | – | MIC (Escherichia coli [7]): 0.05 µg/mL (≈ 0.12 µM); ED50 (Mus musculus [3]): 1 mg/kg |
| CNCC1CCN(c2c(F)cc3c(=O)c(C(=O)O)c4scc5n4c3c2N(C)C5)C1 (centres undefined) | > 12 | – | 0.025 (≈ 0.06 µM) | – | – | – |
| CC1COc2c(N3CCN(C)CC3)c(F)cc3c(=O)c(C(=O)O)cn1c23 (centres undefined) [OFLOXACIN] | 11 | – | – | – | 1 | – |
| CCC1CN(c2c(F)cc3c(=O)c(C(=O)O)c4scc5n4c3c2N(C)C5)CCN1.Cl (centres undefined) | – | 0.05 | – | 0.05 | – | – |
| CN1Cc2csc3c(C(=O)O)c(=O)c4cc(F)c(N5CCC(N)C5)c1c4n23 (centres undefined) | – | – | 0.025 (≈ 0.0644 µM) | – | > 2 | – |
| C[C@@H]1CN(c2c(F)cc3c(=O)c(C(=O)O)c4scc5n4c3c2N(C)C5)C[C@H](C)N1 | – | 0.05 (≈ 0.12 µM) | – | 0.05 (≈ 0.12 µM) | > 2 | MIC (Escherichia coli [7]): 0.05 µg/mL (≈ 0.12 µM) |
| CC1CN(c2c(F)cc3c(=O)c(C(=O)O)c4scc5n4c3c2N(C)C5)CCN1C (centres undefined) | – | – | – | – | 2 | ED50 (Mus musculus [9]): 3 mg/kg |
| CN1Cc2csc3c(C(=O)O)c(=O)c4cc(F)c(N5CCNCC5)c1c4n23 | – | – | 0.025 (≈ 0.0644 µM) | – | > 2 | – |
| C[C@@H]1CN(c2c(F)cc3c(=O)c(C(=O)O)c4scc5n4c3c2N(C)C5)C[C@H](C)N1C | – | – | – | 0.025 (≈ 0.0581 µM) | 2 | ED50 (Mus musculus [9]): 2 mg/kg |
| CC1CN(c2c(F)cc3c(=O)c(C(=O)O)c4scc5n4c3c2N(C)C5)CCN1.Cl (centres undefined) | – | – | – | – | > 2 | – |
| CCC1CN(c2c(F)cc3c(=O)c(C(=O)O)c4scc5n4c3c2N(C)C5)CCN1C (centres undefined) | – | 0.05 (≈ 0.116 µM) | – | 0.05 (≈ 0.116 µM) | – | – |
